Assay results reported in ChEMBL document CHEMBL3414473.
pIC50, pKd: −log10 of the molar value. Active and inactive are the calls of the source. No cut-off for these calls is given here.

How the values were obtained:
[1] = molecular target: T1, PH domain leucine-rich repeat-containing protein phosphatase 1 (Homo sapiens, UniProt O60346); test: Inhibition of PHLPP1-mediated reduction in phosphorylation of MDM2 in human LNCAP cells after 24 hrs by Western blot analysis; type: cell-based
In short: (§1)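 LNCaP or PC-3 cells treated at various concentrations for 24 h in serum-free medium. Lysed in SDS buffer (50 mM Tris pH 8, 10 mM EDTA, 1% SDS, protease inhibitors); equal protein run on SDS-PAGE and transferred to nitrocellulose. Primary antibodies 1:1000 overnight at 4 °C, HRP secondary 1:2000; detected by ECL.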

PC-3 [2] = test: In vivo antitumor efficacy in human PC3 cells xenografted athymic nude mouse assessed as inhibition of tumor growth at 50 mg/kg, ip for 21 days relative to vehicle treated control; type: functional, organism-based; parameters: dose 50 mg/kg
In short: (§2)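 Athymic nude mice given PC-3 cells sc (1 × 10⁶ per mouse); at about 50 mm³, randomized (n = 7) and dosed once daily for 21 days either ip at 50 mg/kg (vehicle saline/PEG400/DMSO/Tween 80, 65:20:10:5) or by oral gavage at 100 mg/kg (vehicle 0.5% methylcellulose/0.1% Tween 80 in water). Tumor volume measured weekly by calipers (width² × length × 0.52); phospho-proteins checked by Western blotting of tumor lysates.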

PC-3 [3] = test: In vivo antitumor efficacy in human PC3 cells xenografted athymic nude mouse assessed as decrease in phosphorylation of IKK in tumor at 100 mg/kg, po for 21 days relative to vehicle treated control; type: functional, organism-based; parameters: dose 100 mg/kg; in short: as §2
[4] = molecular target: T1, PH domain leucine-rich repeat-containing protein phosphatase 1; test: Inhibition of PHLPP1-mediated reduction in phosphorylation of Akt at Thr308 in human PC3 cells after 24 hrs by Western blot analysis; type: cell-based; settings: PC-3; in short: as §1
LNCaP [5] = test: Induction of PHLPP1 localization to human LNCAP cell membrane at 10 uM after 24 hrs by immunofluorescence staining analysis; type: functional, cell-based
In short: (§3)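 LNCaP cells on poly-L-lysine-coated surfaces, treated in serum-free medium for 24 h. Fixed in 4% formaldehyde, permeabilized with 0.1% Triton X-100, blocked in 1% FBS, primary antibody (1:300) overnight, then Alexa Fluor secondary 2 h; DAPI nuclei; confocal imaging with cross-sectional fluorescence intensity analysis.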

[6] = molecular target: T1, PH domain leucine-rich repeat-containing protein phosphatase 1; test: Inhibition of PHLPP1-mediated reduction in phosphorylation of Akt at Thr308 in human LNCAP cells after 24 hrs by Western blot analysis; type: cell-based; in short: as §1
PC-3 [7] = test: In vivo antitumor efficacy in human PC3 cells xenografted athymic nude mouse assessed as inhibition of tumor growth at 100 mg/kg, po for 21 days relative to vehicle treated control; type: functional, organism-based; parameters: dose 100 mg/kg; in short: as §2
[8] = molecular target: T1, PH domain leucine-rich repeat-containing protein phosphatase 1; test: Inhibition of PHLPP1-mediated reduction in phosphorylation of MDM2 in human PC3 cells after 24 hrs by Western blot analysis; type: cell-based; settings: PC-3; in short: as §1
[9] = molecular target: T1, PH domain leucine-rich repeat-containing protein phosphatase 1; test: Inhibition of PHLPP1-mediated reduction in phosphorylation of Akt at Ser473 in human LNCAP cells after 24 hrs by Western blot analysis; type: cell-based; in short: as §1
PC-3 [10] = test: In vivo antitumor efficacy in human PC3 cells xenografted athymic nude mouse assessed as decrease in phosphorylation of Akt at Thr308 in tumor at 100 mg/kg, po for 21 days relative to vehicle treated control; type: functional, organism-based; parameters: dose 100 mg/kg; in short: as §2
PC-3 [11] = test: In vivo antitumor efficacy in human PC3 cells xenografted athymic nude mouse assessed as decrease in phosphorylation of MDM2 in tumor at 100 mg/kg, po for 21 days relative to vehicle treated control; type: functional, organism-based; parameters: dose 100 mg/kg; in short: as §2
LNCaP [12] = test: Induction of Akt-PHLPP1 complex to human LNCAP cell membrane after 24 hrs by immunofluorescence staining analysis; type: functional, cell-based
[13] = molecular target: T1, PH domain leucine-rich repeat-containing protein phosphatase 1; test: Inhibition of PHLPP1-mediated reduction in phosphorylation of IKK in human PC3 cells after 24 hrs by Western blot analysis; type: cell-based; settings: PC-3; in short: as §1
PC-3 [14] = test: In vivo antitumor efficacy in human PC3 cells xenografted athymic nude mouse assessed as decrease in phosphorylation of Akt at Ser473 in tumor at 100 mg/kg, po for 21 days relative to vehicle treated control; type: functional, organism-based; parameters: dose 100 mg/kg; in short: as §2
[15] = molecular target: T1, PH domain leucine-rich repeat-containing protein phosphatase 1; test: Inhibition of PHLPP1-mediated reduction in phosphorylation of IKK in human LNCAP cells after 24 hrs by Western blot analysis; type: cell-based; in short: as §1
LNCaP [16] = test: Induction of Akt localization to human LNCAP cell membrane at 10 uM after 24 hrs by immunofluorescence staining analysis; type: functional, cell-based; in short: as §3
PrEC = test: Antiproliferative activity against human PrEC cells assessed as suppression of cell viability after 24 hrs by MTT assay in serum free medium; type: cell-based
[17] = molecular target: T1, PH domain leucine-rich repeat-containing protein phosphatase 1; test: Inhibition of PHLPP1-mediated reduction in phosphorylation of Akt at Ser473 in human PC3 cells after 24 hrs by Western blot analysis; type: cell-based; settings: PC-3; in short: as §1
[18] = molecular target: RAC-alpha serine/threonine-protein kinase (Homo sapiens, UniProt P31749); test: Binding affinity to GST-tagged PH domain of AKT (unknown origin) by surface Plasmon resonance spectroscopy
In short: (§4)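 SPR: GST-tagged PH domain fusion protein immobilized on CM5 chip by amine coupling to about 17000 RU. Analyte injected at 1–20 µM at 30 µL/min; DMSO in samples and running buffer ≤1% (v/v). Kd obtained from sensorgram fitting.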

LNCaP [19] = test: Antiproliferative activity against human LNCAP cells assessed as suppression of cell viability after 24 hrs by MTT assay; type: functional, cell-based
In short: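 LNCaP cells seeded at 5000/well on poly-L-lysine-coated plates in 10% FBS; 24 h later exposed to agents in serum-free medium for 24 h. Viability expressed as percent of vehicle control; IC50 derived.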

[20] = molecular target: T1, PH domain leucine-rich repeat-containing protein phosphatase 1; test: Binding affinity to GST-tagged PH domain of PHLPP1 (unknown origin) by surface Plasmon resonance spectroscopy; in short: as §4
PC-3 [21] = test: Antiproliferative activity against human PTEN-negative PC3 cells assessed as suppression of cell viability after 24 hrs by MTT assay in serum free medium; type: functional, cell-based
[22] = molecular target: T2, 3-phosphoinositide-dependent protein kinase 1 (Homo sapiens, UniProt O15530); test: Binding affinity to GST-tagged PH domain of PDK1 (unknown origin) by surface Plasmon resonance spectroscopy; in short: as §4
T2 sequence (O15530 whole entry): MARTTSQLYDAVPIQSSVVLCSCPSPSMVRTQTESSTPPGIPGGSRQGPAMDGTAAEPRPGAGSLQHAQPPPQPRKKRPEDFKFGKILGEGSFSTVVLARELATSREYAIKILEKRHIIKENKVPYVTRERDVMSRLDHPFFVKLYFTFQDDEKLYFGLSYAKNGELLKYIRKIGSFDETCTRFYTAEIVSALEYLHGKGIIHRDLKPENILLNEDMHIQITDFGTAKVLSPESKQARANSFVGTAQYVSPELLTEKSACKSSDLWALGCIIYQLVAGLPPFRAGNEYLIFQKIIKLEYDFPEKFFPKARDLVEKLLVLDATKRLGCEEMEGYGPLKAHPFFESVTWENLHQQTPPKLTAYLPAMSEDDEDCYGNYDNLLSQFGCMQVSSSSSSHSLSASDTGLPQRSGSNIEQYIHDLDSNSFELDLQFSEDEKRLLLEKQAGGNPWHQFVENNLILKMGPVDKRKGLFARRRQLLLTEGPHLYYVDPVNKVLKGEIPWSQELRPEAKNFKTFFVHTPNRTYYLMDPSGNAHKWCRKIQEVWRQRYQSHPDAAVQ

LNCaP [23] = test: Induction of PHLPP1 localization to human LNCAP cell membrane at 5 uM after 24 hrs by immunofluorescence staining analysis; type: functional, cell-based; in short: as §3
Scaffold protein ILK = molecular target: T3, Scaffold protein ILK (Homo sapiens, UniProt Q13418); test: Binding affinity to GST-tagged PH domain of ILK (unknown origin) by surface Plasmon resonance spectroscopy; in short: as §4
T3 sequence (Q13418 whole entry): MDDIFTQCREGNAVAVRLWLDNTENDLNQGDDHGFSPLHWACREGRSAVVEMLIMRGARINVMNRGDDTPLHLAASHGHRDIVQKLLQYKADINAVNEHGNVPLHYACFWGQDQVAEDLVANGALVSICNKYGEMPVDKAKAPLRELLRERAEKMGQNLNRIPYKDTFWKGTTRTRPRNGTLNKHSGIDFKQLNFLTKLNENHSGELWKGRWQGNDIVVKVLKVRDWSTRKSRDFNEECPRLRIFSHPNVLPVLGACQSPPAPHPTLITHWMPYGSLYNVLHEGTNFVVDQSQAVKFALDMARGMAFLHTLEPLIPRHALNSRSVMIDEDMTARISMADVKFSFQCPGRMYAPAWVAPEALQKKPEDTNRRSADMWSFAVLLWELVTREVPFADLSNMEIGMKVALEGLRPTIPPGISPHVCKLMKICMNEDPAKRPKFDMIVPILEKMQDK

LNCaP [24] = test: Induction of Akt localization to human LNCAP cell membrane at 5 uM after 24 hrs by immunofluorescence staining analysis; type: functional, cell-based; in short: as §3

Chain of RAC-alpha serine/threonine-protein kinase (P31749 whole entry, the tested form may be a part): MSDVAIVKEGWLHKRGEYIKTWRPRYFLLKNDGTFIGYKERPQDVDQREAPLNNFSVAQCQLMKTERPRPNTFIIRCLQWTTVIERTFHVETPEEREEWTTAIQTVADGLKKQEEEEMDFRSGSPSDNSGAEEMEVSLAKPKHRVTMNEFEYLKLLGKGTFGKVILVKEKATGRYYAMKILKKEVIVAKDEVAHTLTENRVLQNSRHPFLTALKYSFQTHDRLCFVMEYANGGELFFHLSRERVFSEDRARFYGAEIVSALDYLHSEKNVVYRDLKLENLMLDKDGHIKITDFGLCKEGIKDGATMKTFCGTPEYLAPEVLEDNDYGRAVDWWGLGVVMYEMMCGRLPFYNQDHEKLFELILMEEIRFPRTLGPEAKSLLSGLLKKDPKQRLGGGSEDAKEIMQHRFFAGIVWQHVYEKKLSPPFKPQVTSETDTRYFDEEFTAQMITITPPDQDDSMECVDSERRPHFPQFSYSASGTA
T1 sequence (O60346 whole entry, the tested form may be a part): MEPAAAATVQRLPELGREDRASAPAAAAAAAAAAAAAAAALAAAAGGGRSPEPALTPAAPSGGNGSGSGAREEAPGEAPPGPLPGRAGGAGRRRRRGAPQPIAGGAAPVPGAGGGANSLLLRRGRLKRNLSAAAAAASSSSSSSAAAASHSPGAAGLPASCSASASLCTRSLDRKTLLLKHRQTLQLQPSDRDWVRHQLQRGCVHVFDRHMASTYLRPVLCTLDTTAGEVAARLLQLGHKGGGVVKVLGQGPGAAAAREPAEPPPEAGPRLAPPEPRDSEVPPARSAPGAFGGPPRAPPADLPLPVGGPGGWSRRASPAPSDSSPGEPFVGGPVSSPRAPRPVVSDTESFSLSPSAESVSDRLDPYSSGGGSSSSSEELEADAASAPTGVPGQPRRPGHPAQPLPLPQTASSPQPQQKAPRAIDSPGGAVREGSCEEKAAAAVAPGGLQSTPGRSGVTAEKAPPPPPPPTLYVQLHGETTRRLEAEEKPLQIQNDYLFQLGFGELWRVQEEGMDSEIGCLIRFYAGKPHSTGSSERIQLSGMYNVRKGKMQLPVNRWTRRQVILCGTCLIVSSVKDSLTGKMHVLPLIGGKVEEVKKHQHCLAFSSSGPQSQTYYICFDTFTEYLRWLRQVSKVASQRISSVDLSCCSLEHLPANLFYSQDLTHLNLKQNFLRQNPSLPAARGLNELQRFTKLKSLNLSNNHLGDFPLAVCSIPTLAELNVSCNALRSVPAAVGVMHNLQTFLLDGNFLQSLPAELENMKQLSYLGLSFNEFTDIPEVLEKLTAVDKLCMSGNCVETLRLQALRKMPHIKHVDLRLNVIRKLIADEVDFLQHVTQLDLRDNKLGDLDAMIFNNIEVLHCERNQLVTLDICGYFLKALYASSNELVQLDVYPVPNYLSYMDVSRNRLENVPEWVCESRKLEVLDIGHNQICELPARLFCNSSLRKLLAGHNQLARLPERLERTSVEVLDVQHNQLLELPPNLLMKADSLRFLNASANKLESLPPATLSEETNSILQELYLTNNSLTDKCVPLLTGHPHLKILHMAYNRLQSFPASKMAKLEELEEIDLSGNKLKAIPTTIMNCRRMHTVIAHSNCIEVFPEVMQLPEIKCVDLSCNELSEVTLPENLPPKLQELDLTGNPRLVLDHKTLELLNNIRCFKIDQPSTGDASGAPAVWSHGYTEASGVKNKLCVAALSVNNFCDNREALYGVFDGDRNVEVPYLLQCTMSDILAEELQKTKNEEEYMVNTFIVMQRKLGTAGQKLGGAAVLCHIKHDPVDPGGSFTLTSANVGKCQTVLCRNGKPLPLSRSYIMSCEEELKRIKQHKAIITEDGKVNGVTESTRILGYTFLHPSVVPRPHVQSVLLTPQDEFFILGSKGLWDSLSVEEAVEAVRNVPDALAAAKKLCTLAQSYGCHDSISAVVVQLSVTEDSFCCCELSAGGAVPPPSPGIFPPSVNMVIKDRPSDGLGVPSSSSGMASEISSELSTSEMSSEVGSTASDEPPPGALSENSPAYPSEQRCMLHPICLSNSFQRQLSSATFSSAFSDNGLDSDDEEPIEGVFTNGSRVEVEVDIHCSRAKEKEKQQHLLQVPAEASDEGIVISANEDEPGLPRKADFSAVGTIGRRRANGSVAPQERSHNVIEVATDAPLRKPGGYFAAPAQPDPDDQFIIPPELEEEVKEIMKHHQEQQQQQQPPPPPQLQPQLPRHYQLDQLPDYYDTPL

Cc1c(O)cc2c(c1C)O[C@](C)(CCCC(C)C)CC2
inhibition [1]: Dose-dependent effect | Activity (PC-3 [2]): Active | Activity (PC-3 [3]): inactive | inhibition [4]: inactive | Activity (LNCaP [5]): Active | inhibition [6]: inactive | Activity (PC-3 [7]): inactive | inhibition [8]: Dose-dependent effect | inhibition [9]: Dose-dependent effect | inhibition (PC-3 [10]): inactive | Activity (PC-3 [11]): inactive | Activity (LNCaP [12]): Dose-dependent effect | inhibition [13]: Dose-dependent effect | Activity (PC-3 [14]): inactive | inhibition [15]: Dose-dependent effect | Activity (LNCaP [16]): Active | Activity (PrEC): Non-toxic | inhibition [17]: Dose-dependent effect

CC(C)CCCC1(C)CCc2c(O)cccc2O1 (centres undefined)
pKd [18]: 6.47 | pIC50 (LNCaP [19]): 4.96

CC(C)CCCC1(C)CC(=O)c2cc(O)ccc2O1 (centres undefined)
pKd [18]: 6.55 | pIC50 (LNCaP [19]): < 4.52

Cc1c(O)cc2c(c1C)OC(C)(CCCC(C)C)CC2 (racemic)
pKd [18]: 6.28

COc1cc(O)cc2c1OC(C)(CCCC(C)C)CC2 (centres undefined)
pKd [18]: 5.73 | pIC50 (LNCaP [19]): 4.59

Cc1c(O)cc2c(c1C)OC(C)(CCCC(C)C)CC2=O (centres undefined)
pKd [18]: 6.39

CC(C)CCCC1(C)CCc2cc(N)ccc2O1 (centres undefined)
pKd [18]: 6.68 | pIC50 (LNCaP [19]): < 4.52

CC(C)CCCC1(C)CCc2cc(S(N)(=O)=O)cc(F)c2O1 (centres undefined)
pKd [18]: 6.46 | Activity (LNCaP [5]): inactive | inhibition [9]: inactive | pIC50 (LNCaP [19]): 4.70 | Activity (LNCaP [16]): inactive | inhibition [17]: inactive

Cc1cc(O)cc2c1OC(C)(CCCC(C)C)CC2=O (centres undefined)
pKd [18]: 6.49 | pIC50 (LNCaP [19]): 4.74

Cc1cc(O)cc2c1NC(C)(CCCC(C)C)CC2 (centres undefined)
pKd [18]: 7.52 | pIC50 (LNCaP [19]): 5.00

CC(C)CCCC1(C)CCc2cc(S(N)(=O)=O)cc(Br)c2O1 (centres undefined)
inhibition [1]: Dose-dependent effect | pKd [18]: 6.66 | inhibition [4]: inactive | pKd [20]: 6.16 | Activity (PC-3 [21]): Active | inhibition [6]: inactive | pKd [22]: 4.95 | inhibition [8]: Dose-dependent effect | inhibition [9]: Dose-dependent effect | pIC50 (LNCaP [19]): 5.35 | Activity (LNCaP [23]): Active | pKd (Scaffold protein ILK): 4.88 | inhibition [13]: Dose-dependent effect | Activity (LNCaP [24]): Active | inhibition [15]: Dose-dependent effect | Activity (PrEC): Non-toxic | inhibition [17]: Dose-dependent effect

CC(C)CCCC1(C)CCc2cc(O)cc(F)c2O1 (centres undefined)
pKd [18]: 6.47 | pIC50 (LNCaP [19]): 5.05

CC(C)CCCC1(C)CCc2cc(O)ccc2O1 (centres undefined)
pKd [18]: 6.46 | pIC50 (LNCaP [19]): 5.00

CC(C)CCCC1(C)CCc2cc(O)cc(O)c2O1 (centres undefined)
pKd [18]: 5.93 | pIC50 (LNCaP [19]): 4.57

Cc1c(O)cc2c(c1C)O[C@](C)(CCC[C@H](C)CCC[C@H](C)CCCC(C)C)CC2 [GAMMA-TOCOPHEROL]
pIC50 (LNCaP [19]): < 4.00

COc1cc2c(c(C)c1C)OC(C)(CCCC(C)C)CC2 (centres undefined)
pKd [18]: 5.07 | Activity (PC-3 [21]): inactive | pIC50 (LNCaP [19]): < 4.52 | Activity (PrEC): Non-toxic

CC(C)CCCC1(C)CCc2cc(O)cc(Br)c2O1 (centres undefined)
pKd [18]: 6.41 | pIC50 (LNCaP [19]): 5.10

CC(C)CCCC1(C)CCc2ccc(O)c(O)c2O1 (centres undefined)
pKd [18]: 6.01 | pIC50 (LNCaP [19]): 4.64

CC(C)CCCC1(C)CCc2cc(O)cc(C(F)(F)F)c2O1 (centres undefined)
pKd [18]: 6.35 | pIC50 (LNCaP [19]): 5.10

Cc1cc(O)cc2c1OC(C)(CCCC(C)C)CC2 (centres undefined)
pKd [18]: 6.39 | pIC50 (LNCaP [19]): 5.12
